Test results reported in ChEMBL document CHEMBL2021842, “COMPARE analysis of the toxicity of an iminoquinone derivative of the imidazo[5,4-f]benzimidazoles with NAD(P)H:quinone oxidoreductase 1 (NQO1) activity and computational docking of quinones as NQO1 substrates” (Bioorg Med Chem, 2012).

Columns and labels:
Type in all cases: functional
Conditions in all cases: read-out: Activity
[1] = test system: CCRF-CEM; experiment: Growth inhibition of human CCRF-CEM cells assessed as cell growth at 10 uM relative to untreated control
How it was run: (§1)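 NCI DTP 60-cell-line screen, first stage: a single 10 µM dose of compound given to the human tumour panel. Result reported as percent growth relative to control, on a mean growth graph.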

[2] = test system: HL-60(TB); experiment: Growth inhibition of human HL-60(TB) cells assessed as cell growth at 10 uM relative to untreated control
How it was run: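 NCI DTP NCI-60 screen, first stage: a single dose applied to 60 human tumour cell lines from nine tissue types. Output is reported as growth %.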

[3] = test system: K562; experiment: Growth inhibition of human K562 cells assessed as cell growth at 10 uM relative to untreated control; how it was run: as §1
[4] = test system: MOLT-4; experiment: Growth inhibition of human MOLT4 cells assessed as cell growth at 10 uM relative to untreated control
How it was run: (§2)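 First stage of the NCI DTP 60 human tumour cell-line screen. Cells were exposed to a single dose of 10 µM. Output is reported as growth % relative to control.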

[5] = Growth inhibition of human […] cells assessed as cell growth at 10 uM relative to untreated control; how it was run: as §2
[6] = test system: SR; experiment: Growth inhibition of human SR cells assessed as cell growth at 10 uM relative to untreated control
How it was run: (§3)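 This is the first stage of the NCI DTP 60-human-tumour-cell-line screen, covering nine tissue types. Cells receive a single dose of the test compound, and the output is reported as mean growth %.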

[7] = test system: EKVX; experiment: Growth inhibition of human EKVX cells assessed as cell growth at 10 uM relative to untreated control; how it was run: as §1
[8] = test system: HOP-62; experiment: Growth inhibition of human HOP62 cells assessed as cell growth at 10 uM relative to untreated control; how it was run: as §1
[9] = test system: HOP-92; experiment: Growth inhibition of human HOP92 cells assessed as cell growth at 10 uM relative to untreated control; how it was run: as §1
[10] = test system: NCI-H226; experiment: Growth inhibition of human NCI-H226 cells assessed as cell growth at 10 uM relative to untreated control; how it was run: as §2
[11] = test system: NCI-H23; experiment: Growth inhibition of human NCI-H23 cells assessed as cell growth at 10 uM relative to untreated control; how it was run: as §2
[12] = test system: NCI-H322M; experiment: Growth inhibition of human NCI-H322M cells assessed as cell growth at 10 uM relative to untreated control; how it was run: as §2
[13] = test system: NCI-H460; experiment: Growth inhibition of human NCI-H460 cells assessed as cell growth at 10 uM relative to untreated control; how it was run: as §2
[14] = test system: NCI-H522; experiment: Growth inhibition of human NCI-H522 cells assessed as cell growth at 10 uM relative to untreated control; how it was run: as §2
[15] = test system: HCC 2998; experiment: Growth inhibition of human HCC2998 cells assessed as cell growth at 10 uM relative to untreated control; how it was run: as §1
[16] = test system: HCT-116; experiment: Growth inhibition of human HCT116 cells assessed as cell growth at 10 uM relative to untreated control; how it was run: as §1
[17] = test system: HCT-15; experiment: Growth inhibition of human HCT15 cells assessed as cell growth at 10 uM relative to untreated control; how it was run: as §1
[18] = test system: HT-29; experiment: Growth inhibition of human HT-29 cells assessed as cell growth at 10 uM relative to untreated control; how it was run: as §1
[19] = test system: KM12; experiment: Growth inhibition of human KM12 cells assessed as cell growth at 10 uM relative to untreated control; how it was run: as §1
[20] = test system: SW-620; experiment: Growth inhibition of human SW620 cells assessed as cell growth at 10 uM relative to untreated control; how it was run: as §3
[21] = test system: SF-268; experiment: Growth inhibition of human SF268 cells assessed as cell growth at 10 uM relative to untreated control; how it was run: as §2
[22] = test system: SF-295; experiment: Growth inhibition of human SF295 cells assessed as cell growth at 10 uM relative to untreated control; how it was run: as §2
[23] = test system: SF-539; experiment: Growth inhibition of human SF539 cells assessed as cell growth at 10 uM relative to untreated control; how it was run: as §2
[24] = test system: SNB-19; experiment: Growth inhibition of human SNB19 cells assessed as cell growth at 10 uM relative to untreated control; how it was run: as §3
[25] = test system: SNB-75; experiment: Growth inhibition of human SNB75 cells assessed as cell growth at 10 uM relative to untreated control; how it was run: as §3
[26] = test system: LOX IMVI; experiment: Growth inhibition of human LOXIMVI cells assessed as cell growth at 10 uM relative to untreated control; how it was run: as §1
[27] = test system: M14; experiment: Growth inhibition of human M14 cells assessed as cell growth at 10 uM relative to untreated control; how it was run: as §1
[28] = test system: Malme-3M; experiment: Growth inhibition of human MALME-3M cells assessed as cell growth at 10 uM relative to untreated control; how it was run: as §1
[29] = test system: SK-MEL-2; experiment: Growth inhibition of human SK-MEL-2 cells assessed as cell growth at 10 uM relative to untreated control; how it was run: as §2
[30] = test system: SK-MEL-28; experiment: Growth inhibition of human SK-MEL-28 cells assessed as cell growth at 10 uM relative to untreated control; how it was run: as §2
[31] = test system: SK-MEL-5; experiment: Growth inhibition of human SK-MEL-5 cells assessed as cell growth at 10 uM relative to untreated control; how it was run: as §2
[32] = test system: UACC-62; experiment: Growth inhibition of human UACC62 cells assessed as cell growth at 10 uM relative to untreated control; how it was run: as §3
[33] = test system: IGROV-1; experiment: Growth inhibition of human IGROV1 cells assessed as cell growth at 10 uM relative to untreated control; how it was run: as §1
[34] = test system: OVCAR-3; experiment: Growth inhibition of human OVCAR3 cells assessed as cell growth at 10 uM relative to untreated control; how it was run: as §2
[35] = test system: OVCAR-5; experiment: Growth inhibition of human OVCAR5 cells assessed as cell growth at 10 uM relative to untreated control; how it was run: as §2
[36] = test system: SK-OV-3; experiment: Growth inhibition of human SKOV3 cells assessed as cell growth at 10 uM relative to untreated control; how it was run: as §2
[37] = test system: 786-0; experiment: Growth inhibition of human 786-0 cells assessed as cell growth at 10 uM relative to untreated control; how it was run: as §1
[38] = test system: A498; experiment: Growth inhibition of human A498 cells assessed as cell growth at 10 uM relative to untreated control; how it was run: as §1
[39] = test system: ACHN; experiment: Growth inhibition of human ACHN cells assessed as cell growth at 10 uM relative to untreated control; how it was run: as §1
[40] = test system: CAKI-1; experiment: Growth inhibition of human Caki1 cells assessed as cell growth at 10 uM relative to untreated control; how it was run: as §1
[41] = test system: RXF 393; experiment: Growth inhibition of human RXF393 cells assessed as cell growth at 10 uM relative to untreated control; how it was run: as §2
[42] = test system: SN12C; experiment: Growth inhibition of human SN12C cells assessed as cell growth at 10 uM relative to untreated control; how it was run: as §3
[43] = test system: TK-10; experiment: Growth inhibition of human TK10 cells assessed as cell growth at 10 uM relative to untreated control; how it was run: as §3
[44] = test system: UO-31; experiment: Growth inhibition of human UO31 cells assessed as cell growth at 10 uM relative to untreated control; how it was run: as §3
[45] = test system: PC-3; experiment: Growth inhibition of human PC3 cells assessed as cell growth at 10 uM relative to untreated control; how it was run: as §2
[46] = test system: DU-145; experiment: Growth inhibition of human DU145 cells assessed as cell growth at 10 uM relative to untreated control; how it was run: as §1
[47] = test system: MCF7; experiment: Growth inhibition of human MCF7 cells assessed as cell growth at 10 uM relative to untreated control; how it was run: as §2
[48] = test system: NCI/ADR-RES; experiment: Growth inhibition of human NCI/ADR-RES cells assessed as cell growth at 10 uM relative to untreated control; how it was run: as §2
[49] = test system: MDA-MB-231; experiment: Growth inhibition of human MDA-MB-231 cells assessed as cell growth at 10 uM relative to untreated control; how it was run: as §2
[50] = Growth inhibition of human Hs 578T cells assessed as cell growth at 10 uM relative to untreated control; how it was run: as §1
[51] = test system: MDA-MB-435; experiment: Growth inhibition of human MDA-MB-435 cells assessed as cell growth at 10 uM relative to untreated control; how it was run: as §2
[52] = test system: BT-549; experiment: Growth inhibition of human BT549 cells assessed as cell growth at 10 uM relative to untreated control; how it was run: as §1
[53] = test system: T47D; experiment: Growth inhibition of human T47D cells assessed as cell growth at 10 uM relative to untreated control; how it was run: as §3
[54] = test system: MDA-MB-468; experiment: Growth inhibition of human MDA-MB-468 cells assessed as cell growth at 10 uM relative to untreated control; how it was run: as §2

## N=C1c2nc3n(c2C(=O)c2nc4n(c21)CCCCC4)CCCCC3
[1]
  growth at 10 µM: 104%
[2]
  growth at 10 µM: 103%
[3]
  growth at 10 µM: 102%
[4]
  growth at 10 µM: 93.7%
[5]
  growth at 10 µM: 99.1%
[6]
  growth at 10 µM: 91.8%
[7]
  growth at 10 µM: 103%
[8]
  growth at 10 µM: 122%
[9]
  growth at 10 µM: 126%
[10]
  growth at 10 µM: 98.2%
[11]
  growth at 10 µM: 97.3%
[12]
  growth at 10 µM: 110%
[13]
  growth at 10 µM: 92.6%
[14]
  growth at 10 µM: 90.9%
[15]
  growth at 10 µM: 112%
[16]
  growth at 10 µM: 107%
[17]
  growth at 10 µM: 109%
[18]
  growth at 10 µM: 106%
[19]
  growth at 10 µM: 106%
[20]
  growth at 10 µM: 105%
[21]
  growth at 10 µM: 108%
[22]
  growth at 10 µM: 93.8%
[23]
  growth at 10 µM: 105%
[24]
  growth at 10 µM: 113%
[25]
  growth at 10 µM: 105%
[26]
  growth at 10 µM: 92%
[27]
  growth at 10 µM: 108%
[28]
  growth at 10 µM: 103%
[29]
  growth at 10 µM: 118%
[30]
  growth at 10 µM: 118%
[31]
  growth at 10 µM: 88.7%
[32]
  growth at 10 µM: 110%
[33]
  growth at 10 µM: 130%
[34]
  growth at 10 µM: 111%
[35]
  growth at 10 µM: 123%
[36]
  growth at 10 µM: 107%
[37]
  growth at 10 µM: 120%
[38]
  growth at 10 µM: 91.6%
[39]
  growth at 10 µM: 105%
[40]
  growth at 10 µM: 95.1%
[41]
  growth at 10 µM: 102%
[42]
  growth at 10 µM: 106%
[43]
  growth at 10 µM: 142%
[44]
  growth at 10 µM: 83.7%
[45]
  growth at 10 µM: 113%
[46]
  growth at 10 µM: 113%
[47]
  growth at 10 µM: 94.5%
[48]
  growth at 10 µM: 110%
[49]
  growth at 10 µM: 117%
[50]
  growth at 10 µM: 112%
[51]
  growth at 10 µM: 111%
[52]
  growth at 10 µM: 110%
[53]
  growth at 10 µM: 116%
[54]
  growth at 10 µM: 99.8%
